Data taken from the EternaBench riboswitch data.

Test system: MS2 coat protein
Test: apparent Kd, MS2 coat protein; higher = weaker binding; RNA-MaP array; FMN 200 µM where present
Summary of the method: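 The apparent Kd is reported as the median of filtered per-cluster binding-curve fits. To get these curves, designs transcribed by stalled E. coli RNA polymerase on Illumina sequencing-chip clusters were titrated with SNAP-549-labelled MS2 coat protein from 0.7 or 1.5 nM, doubling to 3 µM. Titrations were run without and then with constant ligand in 100 mM Tris-HCl pH 7.5, 80 mM KCl, 4 mM MgCl2, BSA, DTT, yeast tRNA and Tween-20, and green signal was normalised to red-channel RNA signal and control-cluster median Fmax.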

[1] = designed as: ON switch for flavin mononucleotide, no ligand
[2] = ligand present: flavin mononucleotide, designed as: ON switch for flavin mononucleotide
[3] = designed as: OFF switch for flavin mononucleotide, no ligand
[4] = ligand present: flavin mononucleotide, designed as: OFF switch for flavin mononucleotide

Sequence | apparent Kd [1] | apparent Kd [2] | apparent Kd [3] | apparent Kd [4]
GCCAACUCAUGAGGAUAUGGCACCUUAUUGGUGCCAGAAGGCGUGUCAAUUGACAUGAGGAUCACCCAUGUAUUAUAGUUGGCA | 446 nM | 70.3 nM | – | –
GGGUACAUCGGAGGAUAUCAUGUAAAUACAUGAGGAUCACCCAUGUCGAUGGAGACAUCGGAGAUCGAGAAGGCCGAUGUACCG | 168 nM | 294 nM | – | –
UGAAAUCAUGUAGGAUAUGCAUGGCGAAGCUACGCAGAAGGACAUGAGGAUCACCCAUGUUAUAGCUACCCAGCUCGGUGGCAA | – | – | 39.6 nM | 117 nM
CACGGCGUAUCAGGAUAUGUGGGUGUCUGGACAUGAGGAUCACCCAUGUAAACAGUAUUAGCCGUGCAGAAGGGAUCCGCUGUA | 39 nM | 65.2 nM | – | –
AGGUAACAUGAGGAUCACCCAUGUCAGGAUAUCAGUAAGAUGAGAAUAGAGUAGAGUAUGAGAAGGGACUAUAU | – | – | 43.6 nM | 32.3 nM
AGCGGCGCGGGCCACCGCAAAACCAGAAGGACAUGAGGAUCACCCAUGUAACAAAACAGGGCGGUGUAGGAUAUGGCAGACCCA | – | – | 10.3 nM | 11.8 nM
CUUUUGUGAGGAUAUCAGUAGUAAAGAAAUAAAAUUACUACUGAGAAGGCACAUGAGGAUCACCCAUGUUCCUC | – | – | 36.2 nM | 192 nM
GCACCUCUAUUUGAACCGAUACGAACAUGAGGAUCACCCAUGUAGGAUAUGCUAAAAGUUGUGUUGCAGAAGGACAUUUAGUGC | – | – | 10.7 nM | 10.5 nM
CUAUUAUUGAUCCAUUUUUUCAACAUGAGGAUCACCCAUGUGCAGGAUAUCGUGAUUAUUAUCAACGAGAAGGGCAGAUUCACG | – | – | 59.3 nM | 178 nM
CCUCUGUUAGGAUAUCUUUUGUUCGCCGUAGGUCGGAUCAUGGAGAAGGGACAUGAGGAUCACCCAUGUUUACC | – | – | 29.7 nM | 56.2 nM
AACGACGGAGGAUAUACACCCUGGGACUCAUCAUCCCUUAGACAUGAGGAUCACCCAUGUAGAAGGCCGGACAC | – | – | 34.9 nM | 154 nM
AAACAAGCAGGGAUGCUUCGCAGGGAGGAUAUCUGACUGGGCGGACAUGAGGAUCACCCAUGUACAGAGAAGGCCCAAAGCACC | – | – | 620 nM | 32 nM
UACAUGAGGAUCACCCAUGUUAACAUGGUGUUGUUAUAUCUGAGAAGGGUAAUAUUACAUUAAGUACAGGAUAUCAUUGAUGUU | – | – | 208 nM | 46.3 nM
GGAGACCUCACAGGAUAUGCUGGACUUUGUCCAGCAGAAGGGUGAAACAUGAGGAUCACCCAUGUAAUGGUCUCCAAAUUUAAU | 1030 nM | 55.6 nM | – | –
CUAUGAACGAUAGGAUAUACUGAGGUUGAGUGGGUAGAAGGAUCGAUAGUGUAGAAGACAUGAGGAUCACCCAUGUUAUGGAUU | 505 nM | 318 nM | – | –
UUAUAUAGUGUGAGGAUAUGCUGGUCCUUGGAUCAGCAGAAGGCACAUGAGGAUCACCCAUGUAGUUUAUUUUA | – | – | 29 nM | 129 nM
UUACUUUUACAGAAGGUUUAAUAAUAUAUAAAAGAAGGAUAUGUAACAUGAGGAUCACCCAUGUUUCACCCACAUGAGGAUCAU | – | – | 11.5 nM | 9.79 nM
AAUAACAGAGGAUAUACUAUUUUAUGUGUUUAUUGUUUUGAACAUGAGGAUCACCCAUGUAGAAGGCUGAUUAA | – | – | 41 nM | 58.7 nM
GUAGAGUAAGGAUAUGAUGAAUAGGAUAGAAUGGUUAGAAAUCAGAAGGUACAUGAGGAUCACCCAUGUAAUGU | – | – | 22.7 nM | 20.8 nM
AUGGAUAUCACAGGAUAUGAUAUGGAUACCAUAUCAGAAGGGUGAUCCAUCCUCUGUAAAUACAUGAGGAUCACCCAUGUGUCC | 15.6 nM | 15.6 nM | – | –
AAAUAGUUAGGAUAUACAUGAGGAUCACCCAUGUGGACUGAUGGCGAUUAAUUUAGUGGUAGAAGGGACUCAAA | – | – | 43.9 nM | 49.9 nM
CGCAAGUCAGGAUAUUCGACAGGUAAAUCAGUGGAUCAGAAGGAGAAGGGACAUGAGGAUCACCCAUGUAAGUA | – | – | 49.7 nM | 29.4 nM
UUGGAGUACGUAGGAUAUGUAGGAUAUUCCUACAUGAGGAUCACCCAUGUUUACAUGGAAGAAGGACAGAAGGACGUGCUCCAU | 1120 nM | 14.7 nM | – | –
ACUAAUUAGUGAGGAUAUACAUAAUUUAUAACUGUAGAAGGCACAAACCUCAAUACAUGAGGAUCACCCAUGUGGUAUAUAAAU | – | – | 244 nM | 434 nM

Sequence | apparent Kd [1] | apparent Kd [2] | apparent Kd [3] | apparent Kd [4]
CCCGGGCCUGUGAGGAUAUCGGGCCCGAAAGGGUUUGAGAAGGCACAUGAGGAUCACCCAUGUAAGGGUUUGGG | – | – | 33.8 nM | 24.7 nM
CUGAUUUGCUAGAAGGGUGACAUGAGGAUCACCCAUGUGCGGGCAGACCUAUCUUCAUGCCCGCCACAGGAUAUAGCAAUUCGC | 38.3 nM | 48.2 nM | – | –
AUGACAGGCAGAGCGCAACGGCGAACAUGAGGAUCACCCAUGUAGGAUAUGCUACACAAAGUGUAGCAGAAGGACAUGCGACGA | – | – | 48.3 nM | 206 nM
UUUAUGUCAGGAUAUUCGGAUAGGAAAACGAAAACCUAUCCGAAGAAGGGACAUGAGGAUCACCCAUGUAAAAA | – | – | 217 nM | 151 nM
GUGUACGCAGGAUAUACAUGAGGAUCACCCAUGUGAAUAAGAUAGAAUAAGAUAAAGUGUAGAAGGGCGAGUGU | – | – | 35.2 nM | 34.9 nM
GGCGCCCGGGCGGAGUCCCACACACAUGAGGAUCACCCAUGUAGAAGGCGCUGCCGCAAGGUCAGCGAGGAUAUACAUUAAGGA | – | – | 14.8 nM | 45.8 nM
UUUAAUCGAAACAUGAGGAUCACCCAUGUGUUGUAAUUAACAUAGGAUAUUUGUAUACUUUUAUAAGAGAAGGAUGAUAAUACU | 21.2 nM | 15.8 nM | – | –
GUGGUUGUCGUAGGAUAUGUAGGAUAUUCCUACAUGAGGAUCACCCAUGUUCGCAUGGAAGAAGGACAGAAGGACGAUGACCAG | 801 nM | 22.7 nM | – | –
AAACAGGGAGGAUAUACAUAGAUCCUCUAACCUAAUUGGUCACAUGAGGAUCACCCAUGUAGAAGGCCCUUAGG | – | – | – | 11.3 nM
UUACAUACAAAGUUACAUGAGGAUCACCCAUGUUUAUUGGGAAGAAGGGUAACAUUAUUAAAUAUAUAGGAUAUUUCACAAUUG | 558 nM | 359 nM | – | –
GUGAUGAUCGAGAAGGCCACUACAUGAGGAUCACCCAUGUCGUGGUGUAUUGGAGGAUAUCGAUCGACGUCUUAUGAGGACAUA | – | – | 4.82 nM | 5.95 nM
UUCGGACUAUCAGGAUAUGGUGUAGCCUAGUAAAGGACAUGAGGAUCACCCAUGUACCAUUGGUGCCAGAAGGGAUGAUCCUAC | 141 nM | 55.3 nM | – | –
GGACGUCCCAUUAACAUGAGGAUCACCCAUGUCAAAAGACAUGAGGAUAUGCUACCUAAUUGGUAGCAGAAGGCAUGGACGUCC | 878 nM | 85.4 nM | – | –
CUCUUGUGAGGAUAUGCUGCUCGUCACGAAAGUGAUGAGUAGCAGAAGGCACAUGAGGAUCACCCAUGUAAAUA | – | – | 93.7 nM | 21.7 nM
CCUUUCGGUGUCAGGAUAUACUGCGCCUGGCGCAAGUAGAAGGGACAUGAGGAUCACCCAUGUAGCGGGACCGA | – | – | 73.7 nM | 81.9 nM
AGUUUCUUGUAAGGAUAUACUAGCGAUAAGCUAGUAGAAGGUACUGUCUAUUGUAUCACUAUUUUACAUGAGGAUCACCCAUGU | 7.13 nM | 6.2 nM | – | –
AUCUAAGAAUUAAUUGUGACUGACAGAAGGCAAUAGUAUGUGACCGACAUGAGGAUCACCCAUGUUGAGGAUAUGUCUUGCUAC | – | – | 7.02 nM | 22.4 nM
UGUAAUGCUAUUGCAGAGGUUUAGAAGGAUAUACAUCGACAUGACCGUACAUGAGGAUCACCCAUGUAGAAGGUCUAACUUCUU | – | – | 4.95 nM | 4.91 nM
UUUUAGUCAGGAUAUCGUUAAUUUAAUUGUUUGUAUUAGUUCGAGAAGGGACAUGAGGAUCACCCAUGUAUUUU | – | – | 33.5 nM | 43 nM
UGAUCUUACAUGAGGAUCACCCAUGUAGGCCUGUAACUAACCAGAAGGCACGUAGAGUAAAACAGUGAGGAUAUGGAUGACGUA | 22.4 nM | 9.35 nM | – | –
UAAAUGUGAGGAUAUUCGUAGUACACGGAGACGUGUAUUACGGAGAAGGCACAUGAGGAUCACCCAUGUUCCUU | – | – | 22.2 nM | 166 nM
GCACGACAUGUAGGAUAUCGAGCGCCGGGCGCUCGAGAAGGACAUGAGGAUCACCCAUGUAUUCUGAGUGACCGAGGUCGAUGC | – | – | 31.2 nM | 180 nM
AGGAGUACAGGAUAUACAUGAGGAUCACCCAUGUGAGAAUUAAGUGGCGUACCACAAAGUAGAAGGGUACUCCA | – | – | 50.5 nM | 198 nM
CUUUUGUGAGGAUAUCAUUAGUAAAUAAAUAAAAUUACUACUGAGAAGGCACAUGAGGAUCACCCAUGUUCCUC | – | – | 33.9 nM | 159 nM
